As usually defined, the Ki is a dissociation constant, usually derived from enzyme kinetics or from competition with a known ligand. Usually ED50 stands for the midpoint of the dose-response relation. The inhibition is the change of the read-out against control, counted positive when it falls.

One assay has as its target D(3) dopamine receptor (Rattus norvegicus, UniProt P19020). The experiment in a line: In vitro binding affinity against cloned mammalian Dopamine receptor D3 expressed in CHO cells by, using [3H]-spiperone as radioligand. In kind it is cell-based.
Assay [1] concerns Rattus norvegicus. The experiment in a line: The compound was tested in vivo for biochemical effect against the changes in different brain area levels of DOPA in reserpinized rat hemispheres (mainly cortex)at dose 12.5 uM/kg; inactive. Type of assay: functional, organism-based. Summed up:
(§1)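 Male Sprague-Dawley rats (200-300 g) pretreated with reserpine 5 mg/kg sc 18 h before. Injection volume 5 mL/kg, test solutions at neutral pH. DOPA and 5-HTP in limbic system, striatum and hemispheres measured by HPLC with electrochemical detection. Dose-response curves from four to six dose levels (n = 4) per brain area.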

In assay [2] the test system is Rattus norvegicus. The experiment in a line: In vivo for biochemical effect against brain area levels of 5-HTP in reserpinized rat hemispheres (mainly cortex). Type of assay: functional. Summed up:
as §1

For assay [3], the target named is T1, D(2) dopamine receptor (Rattus norvegicus, UniProt P61169). The experiment in a line: In vitro binding affinity against cloned mammalian Dopamine receptor D2 expressed in CHO cells using [3H]U-86170 as radioligand. In kind it is cell-based. The following applies: read-out: Ki. The gist of the method:
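Membranes from CHO cells (20-60 μg protein) in 20 mM HEPES, 10 mM MgSO4, pH 7.4. Nonspecific binding defined with excess haloperidol. 11 concentrations, each in duplicate. Incubated 1 h at room temperature, then filtered and counted. IC50 from a one-site competition fit, converted to Ki by Cheng-Prusoff.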

Assay [4] relates to Rattus norvegicus. The assay can be described thus: The compound was tested in vivo for biochemical effect against the changes in different brain area levels of DOPA in reserpinized rat corpus striatum at dose 12.5 uM/kg; inactive. In kind it is functional, organism-based. The gist of the method: as §1
The test system of assay [5] is Rattus norvegicus. The assay can be described thus: In vivo changes in different brain area levels of 5-HTP in reserpinized rat corpus striatum. Type of assay: functional. Summed up:
(§2)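 Male Sprague-Dawley rats (200-300 g) pretreated with reserpine 5 mg/kg sc 18 h before. Injection volume 5 mL/kg at neutral pH. Brain-region 5-HTP measured by HPLC with electrochemical detection. Dose-response curves used four to six doses, n = 4.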

Assay [6] addresses 5-hydroxytryptamine receptor 1D (Homo sapiens, UniProt P28221). The experiment in a line: In vitro binding affinity against cloned mammalian 5-hydroxytryptamine 1D receptor alpha expressed in CHO cells, by using [3H]5-HT as radioligand. Type of assay: cell-based. The gist of the method: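 Competition binding on CHO-cell membranes (20-60 μg protein) in 50 mM Tris, 5 mM MgCl2, 0.1% ascorbic acid, pH 7.4. Nonspecific binding defined with excess serotonin. 11 drug concentrations, each in duplicate. Incubated 1 h at room temperature, protected from light, then filtered and scintillation counted. IC50 taken from a one-site fit; Ki by Cheng-Prusoff.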

Assay [7] relates to Rattus norvegicus. The experiment in a line: The compound was tested in vivo for biochemical effect against the changes in different brain area levels of DOPA in reserpinized rat limbic system at dose 12.5 uM/kg; inactive. In kind it is functional, organism-based. Summed up:
as §1

For assay [8], the system named is Rattus norvegicus. The experiment in a line: In vivo changes in different brain area levels of 5-HTP in reserpinized rat limbic system. Type of assay: functional. Summed up:
as §2

The target of assay [9] is T2, 5-hydroxytryptamine receptor 1B (Homo sapiens, UniProt P28222). The assay can be described thus: In vitro binding affinity against cloned mammalian 5-hydroxytryptamine 1D receptor beta expressed in CHO cells, by using [3H]5-HT as radioligand. In kind it is cell-based. The gist of the method:
(§3)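 Membranes from CHO cells stably expressing the cloned receptor, made by mechanical disruption in ice-cold Tris/EDTA/EGTA pH 7.4 and differential centrifugation. [3H]serotonin at 1.7 nM in 50 mM Tris, 5 mM MgCl2, 0.1% ascorbic acid, pH 7.4. 11 drug concentrations in duplicate, 1 h at room temperature protected from light, then filtration. Excess serotonin defines nonspecific binding. One-site IC50 fit, Ki by Cheng-Prusoff.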

Assay [10] has as its system Rattus norvegicus. The assay can be described thus: The compound was tested in vivo for biochemical effect against the changes in different brain area levels of DOPA in reserpinized rat limbic system at dose 12.5 uM/kg; Partial effect. In kind it is functional, organism-based.
Assay [11] concerns Rattus norvegicus. The assay can be described thus: The compound was tested in vivo for biochemical effect against the changes in different brain area levels of DOPA in reserpinized rat hemispheres (mainly cortex)at dose 12.5 uM/kg; Partial effect. In kind it is functional, organism-based.
Assay [12] concerns Rattus norvegicus. The assay can be described thus: The compound was tested in vivo for biochemical effect against the changes in different brain area levels of DOPA in reserpinized rat corpus striatum at dose 12.5 uM/kg; Partial effect. In kind it is functional, organism-based. Summed up: as §1
Assay [13] concerns the target D(3) dopamine receptor (Rattus norvegicus) (UniProt P19020). The assay can be described thus: The compound was tested in vitro for binding affinity against cloned mammalian Dopamine receptor D3 expressed in CHO cells by, using [3H]spiperone as radioligand; inactive at 10E-6 M. In kind it is cell-based.
The subject of assay [14] is Rattus norvegicus. The experiment in a line: The compound was tested in vivo for biochemical effect against the changes in different brain area levels of DOPA in reserpinized rat limbic system. In kind it is functional. Summed up: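 Rats (male Sprague-Dawley, 200-300 g) received reserpine 5 mg/kg sc 18 h before. Injections 5 mL/kg at neutral pH. DOPA accumulation measured by HPLC with electrochemical detection as an index of DA or NE synthesis rate. Four to six dose levels, n = 4. ED50 from a sigmoidal fit.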

Assay [15] concerns Rattus norvegicus. The assay can be described thus: The compound was tested in vivo for biochemical effect against the changes in different brain area levels of DOPA in reserpinized rat hemispheres (mainly cortex); inactive at dose 50 uM/kg; Inactive. In kind it is functional, organism-based.
Assay [16] concerns Rattus norvegicus. The experiment in a line: The compound was tested in vivo for biochemical effect against the changes in different brain area levels of DOPA in reserpinized rat corpus striatum. In kind it is functional. The gist of the method: as §1
The target of assay [17] is T1, D(2) dopamine receptor. The experiment in a line: Binding affinity rat Dopamine receptor D2 expressed in CHO-K1 cells by [3H]U-86170 displacement. Type of assay: cell-based.
Assay [18] concerns the target T2, 5-hydroxytryptamine receptor 1B. The assay can be described thus: The compound was tested in vitro for binding affinity against cloned mammalian 5-hydroxytryptamine 1D receptor beta expressed in CHO cells, by using [3H]5-HT as radioligand. Further details: concentration or dose not given beside the values. Type of assay: cell-based. To be noted: concentration not given here. The gist of the method: as §3

The subject of assay [19] is Rattus norvegicus. The experiment in a line: The compound was tested in vivo for biochemical effect against the changes in different brain area levels of DOPA in reserpinized rat hemispheres (mainly cortex)at does 12.5 uM/kg; inactive. Type of assay: functional, organism-based. The gist of the method: as §1
The test system of assay [20] is Rattus norvegicus. The assay can be described thus: The compound was tested in vivo for biochemical effect against the changes in different brain area levels of DOPA in reserpinized rat limbic system at dose 50 uM/kg; inactive. In kind it is functional, organism-based.
Assay [21] concerns Rattus norvegicus. The experiment in a line: The compound was tested in vivo for biochemical effect against the changes in different brain area levels of DOPA in reserpinized rat hemispheres (mainly cortex)at dose 3.1 uM/kg; inactive. In kind it is functional, organism-based.
The subject of assay [22] is Rattus norvegicus. The experiment in a line: The compound was tested in vivo for biochemical effect against the changes in different brain area levels of 5-HTP in reserpinized rat hemispheres (mainly cortex)at dose 3.1 uM/kg; inactive. In kind it is functional, organism-based.
Assay [23] has as its system Rattus norvegicus. The assay can be described thus: The compound was tested in vivo for biochemical effect against the changes in different brain area levels of DOPA in reserpinized rat corpus striatum at dose 50 uM/kg; inactive. In kind it is functional, organism-based.

The source made the active and inactive calls. The rule behind the calls is not given here.

D(3) dopamine receptor, sequence (P19020 whole entry): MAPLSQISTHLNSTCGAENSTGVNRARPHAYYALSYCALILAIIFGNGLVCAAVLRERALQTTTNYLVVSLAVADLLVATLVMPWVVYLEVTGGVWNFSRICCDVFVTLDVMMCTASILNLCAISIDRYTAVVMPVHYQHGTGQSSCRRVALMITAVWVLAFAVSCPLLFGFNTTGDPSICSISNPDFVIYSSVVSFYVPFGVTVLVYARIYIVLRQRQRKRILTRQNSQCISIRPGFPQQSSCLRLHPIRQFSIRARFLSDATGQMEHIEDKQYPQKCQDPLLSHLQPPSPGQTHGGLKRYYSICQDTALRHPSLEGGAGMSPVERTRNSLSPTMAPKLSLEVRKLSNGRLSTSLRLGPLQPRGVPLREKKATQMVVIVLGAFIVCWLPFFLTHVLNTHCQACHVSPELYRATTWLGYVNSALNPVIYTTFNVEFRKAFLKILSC
5-hydroxytryptamine receptor 1D, sequence (P28221 whole entry): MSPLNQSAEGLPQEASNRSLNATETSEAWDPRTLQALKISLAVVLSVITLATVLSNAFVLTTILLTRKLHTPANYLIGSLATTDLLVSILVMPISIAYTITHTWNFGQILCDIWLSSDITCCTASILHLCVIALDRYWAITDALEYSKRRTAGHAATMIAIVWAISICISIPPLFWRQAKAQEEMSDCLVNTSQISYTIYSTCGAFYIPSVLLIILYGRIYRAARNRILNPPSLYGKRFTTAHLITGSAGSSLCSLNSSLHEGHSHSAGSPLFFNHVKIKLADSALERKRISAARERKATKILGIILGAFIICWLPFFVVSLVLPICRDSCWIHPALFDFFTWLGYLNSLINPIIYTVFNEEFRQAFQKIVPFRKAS
T1 sequence (P61169 whole entry): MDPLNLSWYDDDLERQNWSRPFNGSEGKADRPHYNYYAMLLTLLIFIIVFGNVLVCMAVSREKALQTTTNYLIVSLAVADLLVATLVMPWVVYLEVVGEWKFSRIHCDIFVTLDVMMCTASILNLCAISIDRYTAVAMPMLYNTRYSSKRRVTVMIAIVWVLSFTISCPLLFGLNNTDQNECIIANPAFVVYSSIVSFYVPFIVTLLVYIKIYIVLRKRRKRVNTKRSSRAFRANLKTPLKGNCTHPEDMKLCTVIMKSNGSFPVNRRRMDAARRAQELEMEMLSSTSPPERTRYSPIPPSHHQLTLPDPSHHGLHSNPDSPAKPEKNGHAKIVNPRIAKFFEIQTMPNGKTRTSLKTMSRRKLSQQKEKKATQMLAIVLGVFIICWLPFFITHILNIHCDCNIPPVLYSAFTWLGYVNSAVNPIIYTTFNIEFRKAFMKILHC
T2 sequence (P28222 whole entry): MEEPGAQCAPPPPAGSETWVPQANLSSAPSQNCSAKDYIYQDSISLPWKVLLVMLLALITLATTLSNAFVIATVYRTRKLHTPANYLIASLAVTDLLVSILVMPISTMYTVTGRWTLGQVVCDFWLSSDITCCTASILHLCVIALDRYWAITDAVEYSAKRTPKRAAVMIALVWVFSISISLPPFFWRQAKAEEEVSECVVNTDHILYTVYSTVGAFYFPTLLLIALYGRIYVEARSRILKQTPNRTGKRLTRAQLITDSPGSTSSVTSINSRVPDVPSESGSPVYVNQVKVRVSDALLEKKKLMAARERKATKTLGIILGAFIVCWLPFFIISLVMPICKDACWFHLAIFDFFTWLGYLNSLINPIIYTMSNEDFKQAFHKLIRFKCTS
D(3) dopamine receptor (Rattus norvegicus), sequence (P19020 whole entry): as the sequence (P19020 whole entry) above

Regarding `CCCN(CC(C)C)[C@@H]1CCc2ccc3[nH]ccc3c2C1`, the Ki was determined as 18 nM at D(3) dopamine receptor (read-out: Ki), 5.7 nM at D(2) dopamine receptor [3], 35 nM in assay [6] and 219 nM in assay [9]. The ED50 result in the assay on Rattus norvegicus [1], in the assay on Rattus norvegicus [4] and in the assay on Rattus norvegicus [7] was “inactive” in each case. Also, the ED50 was determined as 3.59 µmol/kg in the assay with Rattus norvegicus [2], 1.23 µmol/kg with Rattus norvegicus [5] and 1.8 µmol/kg in the assay with Rattus norvegicus [8].
For the molecule `O=Cc1c[nH]c2ccc3c(c12)CC(N1CCCC1)CC3` (stereo not given), the Ki result on D(3) dopamine receptor (cho) was “Not Active”; at D(2) dopamine receptor [3], above 1000 nM. Further, the ED50 was 0.86 µmol/kg in the assay on Rattus norvegicus [2]; “Weak activity” in the assay with Rattus norvegicus [10]; 0.58 µmol/kg in the assay with Rattus norvegicus [5]; “Weak activity” in the assay with Rattus norvegicus [11]; “Weak activity” with Rattus norvegicus [12]; 0.58 µmol/kg in the assay on Rattus norvegicus [8].
On to `c1cc2c3c(ccc2[nH]1)CCC(N1CCCC1)C3` (stereo not given), for which the inhibition in [13] and in [18] was below 45% throughout. For the same molecule, the ED50 with Rattus norvegicus [2] is 0.051 µmol/kg; in the assay with Rattus norvegicus [14], 1.57 µmol/kg; in the assay on Rattus norvegicus [16] it was 3.26 µmol/kg; in the assay with Rattus norvegicus [5], 0.066 µmol/kg; with Rattus norvegicus [8] it was 0.092 µmol/kg. For the same molecule, the ED50 result in the assay with Rattus norvegicus [15] is “inactive”. For the same molecule, the Ki was 94 nM on D(2) dopamine receptor [17] and 77 nM in assay [6].
In the case of `C=CCN(CCC)C1CCc2ccc3[nH]ccc3c2C1` (stereo not given), the Ki on D(3) dopamine receptor (read-out: Ki) is 77 nM; on D(2) dopamine receptor [17], 42 nM; in assay [6], 35 nM. The values for the ED50 in the assay on Rattus norvegicus [16] and in the assay with Rattus norvegicus [5] were 0.97 µmol/kg and 0.18 µmol/kg, respectively. The molecule further showed an inhibition in [18] below 45%. Besides, the ED50 entry in the assay with Rattus norvegicus [19] and in the assay with Rattus norvegicus [7] was “inactive” each time.
On to `c1ccc(CCCNCC2CCc3ccc4[nH]ccc4c3C2)cc1` (stereo not given), for which the Ki was determined as 199 nM at D(3) dopamine receptor (read-out: Ki), 32 nM at D(2) dopamine receptor [17], 63 nM in assay [6] and 228 nM in assay [9]. Also, the ED50 result with Rattus norvegicus [20], in the assay on Rattus norvegicus [21], in the assay on Rattus norvegicus [22] and in the assay with Rattus norvegicus [23] was “inactive” in each case. The 50% effect level with Rattus norvegicus [5] (ED50) was put at a dose of 34 µmol/kg.
